Reference: ChEMBL document CHEMBL1828511, “Searching for new NO-donor aspirin-like molecules: Furoxanylacyl derivatives of salicylic acid and related furazans” (Bioorg Med Chem, 2011)
Calls of active or inactive are those of the source. No cut-off for these calls is given here.

What was measured:
Rattus norvegicus [1] = test: Antiinflammatory activity in Wistar rat assessed as inhibition of carrageenan-induced paw edema at dose equimolar to 120 mg/kg aspirin, administered intragastrically immediately after carrageenan challenge measured after 3 hrs by water plethysmometer relative to control; type: functional; conditions: po, route intragastric
Outline: (§1)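 Male Wistar rats (180–200 g). Edema induced by intraplantar 0.1 mL of 1% carrageenan in 1% CMC into the right hindpaw. Compounds given intragastrically in 1% CMC (10 mL/kg) immediately afterwards. Aspirin at 120 mg/kg, others equimolar. Paw volume by water plethysmometer before and at 3 h. Reported as % inhibition versus vehicle (=100). Groups of 6–8, mean ± SEM, Dunnett's test.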

Rattus norvegicus [2] = test: Ulcerogenicity in Wistar rat assessed as damage in gastric mucosa-lesion index at dose equimolar to 120 mg/kg aspirin, administered intragastrically after 3 hrs by stereomicroscopy; type: toxicity, organism-based; parameters: dose 120 mg/kg, route intragastric; conditions: in vivo, po
Outline: (§2)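 Male Wistar rats (180–200 g), fasted 24 h with water available. Groups of 8–10 given aspirin 120 mg/kg intragastrically, or equimolar doses, in 1% CMC. Killed 3 h later. Glandular mucosa examined under stereomicroscope. Each hemorrhagic lesion scored by greatest length and summed as lesion index. Mean ± SEM, ANOVA with Newman–Keuls test.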

[3] = Stability of the compound in human serum assessed as half life at 200 uM by RP-HPLC analysis; type: ADME, cell-free
Outline: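 Compound added from 10 mM acetonitrile stock to human serum preheated to 37 °C. Disappearance followed by RP-HPLC (C18; acetonitrile/water 55:45, 0.1% TFA). Half-life from pseudo-first-order fit.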

[4] = Stability of the compound in phosphate buffer at pH 7.4 assessed as half life at 100 uM by RP-HPLC analysis; type: physicochemical
Outline: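 Compound held at 37 °C, final concentration 100 µM. Aliquots taken over time and analysed by RP-HPLC (C18; acetonitrile/water 55:45 with 0.1% TFA). Pseudo-first-order rate constants and half-lives obtained by fitting remaining ester versus time to one-phase exponential decay.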

[5] = Stability of the compound in 0.1 M HCl at pH 1 assessed as compound remaining at 100 uM after 3 hrs by RP-HPLC analysis; type: physicochemical; conditions: read-out: Stability
[6] = molecular target: T1, Prostaglandin G/H synthase 2 (Homo sapiens) (UniProt P35354); test: Inhibition of COX2 in LPS-stimulated human monocytes assessed as inhibition of arachidonic acid-stimulated PGE2 production at 100 uM pre-incubated for 30 mins before addition of arachidonic acid measured after 15 mins by EIA; type: cell-based
T1 sequence (whole entry): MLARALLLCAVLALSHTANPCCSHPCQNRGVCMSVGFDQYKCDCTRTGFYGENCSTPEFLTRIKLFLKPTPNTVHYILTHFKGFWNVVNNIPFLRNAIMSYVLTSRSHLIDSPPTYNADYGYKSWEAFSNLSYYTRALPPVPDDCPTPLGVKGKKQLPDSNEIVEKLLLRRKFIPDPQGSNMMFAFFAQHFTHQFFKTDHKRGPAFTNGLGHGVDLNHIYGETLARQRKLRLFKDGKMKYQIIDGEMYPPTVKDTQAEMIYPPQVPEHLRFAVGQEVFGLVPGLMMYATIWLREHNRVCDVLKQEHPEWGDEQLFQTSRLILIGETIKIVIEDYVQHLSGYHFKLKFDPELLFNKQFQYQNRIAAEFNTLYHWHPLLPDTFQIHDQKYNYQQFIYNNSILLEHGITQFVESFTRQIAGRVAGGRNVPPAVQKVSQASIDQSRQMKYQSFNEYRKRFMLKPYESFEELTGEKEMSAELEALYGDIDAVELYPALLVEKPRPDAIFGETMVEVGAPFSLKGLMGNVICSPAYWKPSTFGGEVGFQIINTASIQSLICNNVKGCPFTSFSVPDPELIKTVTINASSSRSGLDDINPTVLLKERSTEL
Outline: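 Human monocytes (10⁶ cells/mL) induced with LPS for 18 h at 37 °C, 5% CO2, then resuspended in FCS-free RPMI-1640. Compound (from 200-fold DMSO stocks) added for 30 min, then arachidonic acid (100 µM) for 15 min. Supernatant PGE2 by EIA. % inhibition versus untreated control, minus no-arachidonate background.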

[7] = Antiaggregatory activity in human platelet rich plasma assessed as inhibition of collagen-induced platelet aggregation at 300 uM preincubated for 10 mins before collagen challenge measured after 10 mins by aggregometry; type: functional
Outline: (§3)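 PRP from citrated human blood (200g, 20 min). Compound preincubated 10 min, then submaximal collagen (0.8–1.5 µg/mL) added. Light transmission recorded at 37 °C under stirring (1000 rpm) for 10 min. Vehicle 0.5% DMSO. Result is % inhibition versus control. IC50 by nonlinear regression, otherwise % inhibition at 300 µM. At least five experiments.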

[8] = molecular target: Prostaglandin G/H synthase 1 (Homo sapiens) (UniProt P23219); test: Inhibition of COX1 in human platelets assessed as inhibition of A23187-stimulated TXB2 production at 100 uM pre-incubated for 30 mins before addition of A23187 measured after 10 mins by EIA
Outline: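 Washed human platelets (10⁸ cells/mL) incubated 30 min at 37 °C with compound, diluted from 400-fold DMSO stocks. A23187 (2 µM) then added for 10 min at 37 °C, and reaction stopped with methanol. Supernatant TXB2 measured by EIA. % inhibition versus untreated control, after subtracting no-ionophore background.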

[9] = Antiaggregatory activity in human platelet rich plasma assessed as inhibition of collagen-induced platelet aggregation preincubated for 10 mins before collagen challenge measured after 10 mins by aggregometry; type: functional; outline: as §3
Thromboxane A2 receptor = molecular target: T2, Thromboxane A2 receptor (Homo sapiens, UniProt P21731); test: Antagonist activity at thromboxane receptor in human blood assessed as inhibition of U-46619-induced effect; type: functional
T2 sequence (P21731 whole entry): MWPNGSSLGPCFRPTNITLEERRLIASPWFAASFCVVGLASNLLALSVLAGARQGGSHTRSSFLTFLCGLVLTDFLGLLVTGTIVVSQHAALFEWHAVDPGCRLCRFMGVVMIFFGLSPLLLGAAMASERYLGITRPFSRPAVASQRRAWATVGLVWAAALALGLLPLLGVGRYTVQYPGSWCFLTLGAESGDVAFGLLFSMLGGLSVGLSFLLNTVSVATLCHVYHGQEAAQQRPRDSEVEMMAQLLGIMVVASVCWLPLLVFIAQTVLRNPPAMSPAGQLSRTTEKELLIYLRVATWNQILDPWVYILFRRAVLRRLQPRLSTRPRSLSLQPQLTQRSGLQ
Outline: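 Citrated human blood pretreated with 1 mM acetylsalicylic acid; PRP made by 200g spin for 20 min. PRP incubated with compound or vehicle (0.5% DMSO), then challenged with U-46619 (0.5–2.5 µM). Aggregation recorded as light transmission at 37 °C with stirring. At least four experiments per compound.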

Aorta [10] = test: Vasodilatory activity in Wistar rat thoracic aorta assessed as relaxation of L-phenylephrine-induced vasoconstriction; type: functional, tissue-based
Outline: (§4)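 Rat aortic strips equilibrated 120 min, then contracted with phenylephrine. At plateau, cumulative concentrations of vasodilator added. Tension recorded isometrically. Results given as EC50 ± SE. Where tested, ODQ was added to the bath 5 min before contraction.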

[11] = Antiaggregatory activity in human platelet rich plasma assessed as inhibition of collagen-induced platelet aggregation preincubated for 10 mins before collagen challenge measured after 10 mins by aggregometry in presence of 50 uM of sGC inhibitor ODQ; type: functional
Outline: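 Collagen-induced aggregation in human PRP run as in the standard assay, with the sGC inhibitor ODQ (50 µM) present. Compound preincubated 10 min before submaximal collagen (0.8–1.5 µg/mL). Light transmission followed 10 min at 37 °C. At least five experiments.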

Aorta [12] = test: Vasodilatory activity in Wistar rat thoracic aorta assessed as relaxation of L-phenylephrine-induced vasoconstriction in presence of 1 uM sGC inhibitor ODQ; type: functional, tissue-based; outline: as §4
Rattus norvegicus [13] = test: Antiinflammatory activity in Wistar rat assessed as inhibition of carrageenan-induced paw edema at 120 mg/kg, administered intragastrically immediately after carrageenan challenge measured after 3 hrs by water plethysmometer relative to control; type: functional; conditions: po, route intragastric; outline: as §1
Rattus norvegicus [14] = test: Ulcerogenicity in Wistar rat assessed as damage in gastric mucosa-lesion index at 120 mg/kg, administered intragastrically after 3 hrs by stereomicroscopy; type: toxicity, organism-based; parameters: dose 120 mg/kg, route intragastric; conditions: in vivo, po; outline: as §2
[15] = Stability of the compound in phosphate buffer at pH 7.4 assessed as compound remaining at 100 uM after 3 hrs by RP-HPLC analysis; type: physicochemical; conditions: read-out: Stability
Outline: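 Each compound was incubated in pH 7.4 aqueous buffer at a final 100 µM and held at 37 ± 0.5 °C. Aliquots taken at timed intervals were run on RP-HPLC (C18; acetonitrile/water 55:45 with 0.1% TFA; 1.2 mL/min), calibrated linearly over 1–200 µM. Remaining ester versus time was fitted to one-phase exponential decay.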

Prostaglandin G/H synthase 1 (Homo sapiens), sequence (P23219 whole entry): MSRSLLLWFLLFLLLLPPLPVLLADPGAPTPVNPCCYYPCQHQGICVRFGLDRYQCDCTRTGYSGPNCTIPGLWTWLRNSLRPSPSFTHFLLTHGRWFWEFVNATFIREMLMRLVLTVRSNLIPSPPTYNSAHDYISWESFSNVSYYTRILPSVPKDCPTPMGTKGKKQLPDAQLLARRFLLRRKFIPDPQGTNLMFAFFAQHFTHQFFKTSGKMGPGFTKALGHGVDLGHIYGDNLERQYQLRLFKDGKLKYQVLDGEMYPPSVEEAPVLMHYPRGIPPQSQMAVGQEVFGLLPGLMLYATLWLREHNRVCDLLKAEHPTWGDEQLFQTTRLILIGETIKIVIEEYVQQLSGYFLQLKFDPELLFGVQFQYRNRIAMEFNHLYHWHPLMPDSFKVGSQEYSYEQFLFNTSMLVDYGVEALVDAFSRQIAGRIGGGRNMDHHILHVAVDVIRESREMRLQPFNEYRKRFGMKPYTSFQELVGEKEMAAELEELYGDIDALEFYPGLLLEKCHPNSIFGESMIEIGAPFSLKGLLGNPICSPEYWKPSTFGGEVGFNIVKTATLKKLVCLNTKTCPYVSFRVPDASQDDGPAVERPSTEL

Row | half-life at 200 µM [3] [min] | half-life at 100 µM [4] [min] | remaining at 3 h, 100 µM [5] [%] | inhibition [6] | inhibition [8] | IC50 [9] [µM] | IC50 (Thromboxane A2 receptor) [µM] | EC50 (Aorta [10]) [µM] | IC50 [11] [µM] | EC50 (Aorta [12]) [µM] | Structure (SMILES) | inhibition in vivo (Rattus norvegicus [1]) [%] | UI (Rattus norvegicus [2]) [mm] | inhibition at 300 µM [7] [%] | Activity (Aorta [10]) | inhibition in vivo at 120 mg/kg (Rattus norvegicus [1]; dose 120 mg/kg) [%] | inhibition in vivo at 120 mg/kg (Rattus norvegicus [13]) [%] | UI (Rattus norvegicus [14]) [mm] | remaining at 3 h, 100 µM [15] [%]
1 | 14 | 38 | 96 | inactive | inactive | – | – | – | – | – | N#Cc1nonc1CSCC(=O)Oc1ccccc1C(=O)O | 38.9 | 0.2 | 36 | – | – | – | – | –
2 | 27 | 50 | 97 | inactive | inactive | 144 | 39 | – | – | – | NC(=O)c1nonc1CSCC(=O)Oc1ccccc1C(=O)O | 39.6 | 0.3 | – | – | – | – | – | –
3 | 13 | 33 | 96 | inactive | inactive | 7.3 | – | 0.04 | 88 | 2.4 | N#Cc1c(CSCC(=O)Oc2ccccc2C(=O)O)no[n+]1[O-] | 54.9 | 1.2 | – | Dose-dependent effect | – | – | – | –
4 | 35 | 370 | 97 | inactive | inactive | – | – | – | – | – | O=C(CCOc1nonc1S(=O)(=O)c1ccccc1)Oc1ccccc1C(=O)O | 38.8 | 0.3 | 2.6 | – | – | – | – | –

Second part, the molecule before the results:

Row | Structure (SMILES) | half-life at 200 µM [3] [min] | half-life at 100 µM [4] [min] | remaining at 3 h, 100 µM [5] [%] | inhibition [6] | inhibition [8] | IC50 [9] [µM] | IC50 (Thromboxane A2 receptor) [µM] | EC50 (Aorta [10]) [µM] | IC50 [11] [µM] | EC50 (Aorta [12]) [µM] | inhibition in vivo (Rattus norvegicus [1]) [%] | UI (Rattus norvegicus [2]) [mm] | inhibition at 300 µM [7] [%] | Activity (Aorta [10]) | inhibition in vivo at 120 mg/kg (Rattus norvegicus [1]; dose 120 mg/kg) [%] | inhibition in vivo at 120 mg/kg (Rattus norvegicus [13]) [%] | UI (Rattus norvegicus [14]) [mm] | remaining at 3 h, 100 µM [15] [%]
5 | O=C(CCOc1nonc1-c1ccccc1)Oc1ccccc1C(=O)O | 40 | 318 | 98 | inactive | inactive | – | – | – | – | – | 38.6 | 1.2 | 12 | – | – | – | – | –
6 | NC(=O)c1c(CSCC(=O)Oc2ccccc2C(=O)O)no[n+]1[O-] | 27 | 45 | 97 | inactive | inactive | 66 | 38 | 23 | 59 | – | 39.4 | – | – | Dose-dependent effect | – | – | – | –
7 | O=C(CCOc1no[n+]([O-])c1-c1ccccc1)Oc1ccccc1C(=O)O | 35 | 288 | 98 | inactive | inactive | – | – | 11 | – | – | 37.6 | 0.3 | 17 | Dose-dependent effect | – | – | – | –
8 | O=C(CCOc1no[n+]([O-])c1S(=O)(=O)c1ccccc1)Oc1ccccc1C(=O)O | 30 | 360 | 96 | inactive | inactive | 7.8 | – | 0.014 | 152 | 0.97 | 49.6 | 0.4 | – | Dose-dependent effect | – | – | – | –
9 | O=C(O)c1ccccc1O [SALICYLIC ACID] | – | – | – | – | – | – | – | – | – | – | – | 1.1 | – | – | 36.8 | – | – | –
10 | CC(=O)Oc1ccccc1C(=O)O [ASPIRIN] | 63 | – | 90 | – | – | 54 | – | – | – | – | – | – | – | – | – | 43 | 50 | 90
